Here are results for six molecules from ChEMBL document CHEMBL5550118, “Human mitochondrial glutathione transferases: Kinetic parameters and accommodation of a mitochondria-targeting group in substrates” (Bioorg Med Chem, 2024).

The nature of data set [1]: GSH reactivity in […] at 30 degreeC assessed as second-order reaction rate constant. It counts as ADME. Conditions: buffer.
Substrate in data set [2]: O=[N+]([O-])c1ccc(Cl)c([N+](=O)[O-])c1
The data set can be described thus: Substrate activity at N-terminal His6 tagged human GSTA4-4 expressed in Escherichia coli BL21(DE3) assessed as catalytic constant at pH 6.5 at 30 degreeC by Michaelis-Menten analysis. The method in brief: (§1)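 N-terminal His6/TEV-tagged human enzyme, expressed in E. coli BL21(DE3) and Ni-NTA purified. Run in 0.1 M sodium phosphate, pH 6.5, 30 °C. CDNB was varied with GSH fixed at 10 mM, or GSH was varied with CDNB fixed at 1 mM (GSH constants apparent). Conjugate formation read at 340 nm as initial rates over ≥1 min, in triplicate. A single background rate was subtracted, then fitted to Michaelis–Menten by non-linear regression.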

Substrate in data set [3]: O=[N+]([O-])c1ccc(Cl)c([N+](=O)[O-])c1
Put plainly: Substrate activity at N-terminal His6 tagged human GSTA4-4 expressed in Escherichia coli BL21(DE3) assessed as Km at pH 6.5 at 30 degreeC by Michaelis-Menten analysis. The method in brief: as §1

Substrate in data set [4]: O=[N+]([O-])c1ccc(Cl)c([N+](=O)[O-])c1
The data set can be described thus: Substrate activity at N-terminal His6 tagged human GSTA4-4 expressed in Escherichia coli BL21(DE3) assessed as Kcat/Km at pH 6.5 at 30 degreeC by Michaelis-Menten analysis. Put shortly: as §1

Substrate in data set [5]: O=[N+]([O-])c1ccc(Cl)c([N+](=O)[O-])c1
Put plainly: Substrate activity at N-terminal His6 tagged human GSTA4-4 expressed in Escherichia coli BL21(DE3) assessed as catalytic constant at pH 8 at 30 degreeC by Michaelis-Menten analysis. Put shortly:
(§2)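 His6/TEV-tagged human GST was expressed in E. coli BL21(DE3) and purified on Ni-NTA. Assays used 0.1 M HEPES-HCl, pH 8, 30 °C. One substrate was varied: CDNB or chloronitrobenzene derivatives (derivatives 0.0625–2 mM) with 10 mM GSH, or GSH with 1 mM CDNB. Initial conjugate-formation rates were read at substrate-specific wavelengths, in triplicate. Triplicate background rates were subtracted. Enzyme amount was adjusted as needed. Fit by Michaelis–Menten non-linear regression or Lineweaver–Burk.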

Substrate in data set [6]: O=[N+]([O-])c1ccc(Cl)c([N+](=O)[O-])c1
The data set can be described thus: Substrate activity at N-terminal His6 tagged human GSTA4-4 expressed in Escherichia coli BL21(DE3) assessed as Km at pH 8 at 30 degreeC by Michaelis-Menten analysis. Put shortly:
as §2

Substrate in data set [7]: O=[N+]([O-])c1cc([N+](=O)[O-])c(NCCCC[P+](c2ccccc2)(c2ccccc2)c2ccccc2)cc1Cl
The data set can be described thus: (§3) Substrate activity at N-terminal His6 tagged human GSTA4-4 expressed in Escherichia coli BL21(DE3) assessed as Kcat/Km at pH 8 at 30 degreeC by Michaelis-Menten analysis. The method in brief: as §2

Substrate in data set [8]: O=[N+]([O-])c1ccc(Cl)c([N+](=O)[O-])c1
The description is as §3. Put shortly: as §2

Substrate in data set [9]: COC(=O)c1cc([N+](=O)O)ccc1Cl
Put plainly: Substrate activity at N-terminal His6 tagged human GSTA4-4 expressed in Escherichia coli BL21(DE3) assessed as catalytic constant at pH 8 at 30 degreeC by Lineweaver-Burk plot analysis. Put shortly: (§4)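 N-terminal His6/TEV-tagged enzyme was expressed in E. coli BL21(DE3) by IPTG induction at 15 °C and purified on Ni-NTA. Assays used 0.1 M HEPES-HCl pH 8, 30°C, with GSH fixed at 10 mM and substrate varied from 0.0625 to 2 mM. Conjugate formation was read by UV absorbance, and initial rates were measured in triplicate after subtracting the background rate. Constants came from a double-reciprocal Lineweaver-Burk fit.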

Substrate in data set [10]: COC(=O)c1cc([N+](=O)O)ccc1Cl
Put plainly: (§5) Substrate activity at N-terminal His6 tagged human GSTA4-4 expressed in Escherichia coli BL21(DE3) assessed as Kcat/Km at pH 8 at 30 degreeC by Lineweaver-Burk plot analysis. Put shortly: as §4

Substrate in data set [11]: COC(=O)c1ccc(Cl)c([N+](=O)[O-])c1
The data set is described as §5. The method in brief:
as §4

Substrate in data set [12]: O=C(NCCCCC[P+](c1ccccc1)(c1ccccc1)c1ccccc1)c1ccc(Cl)c([N+](=O)[O-])c1
The data set is described as §5. The method in brief: as §4

Substrate in data set [13]: O=[N+]([O-])c1ccc(Cl)c([N+](=O)[O-])c1
Put plainly: Substrate activity at N-terminal His6 tagged human GSTK1-1 expressed in Escherichia coli BL21(DE3) assessed as catalytic constant at pH 8 at 30 degreeC by Michaelis-Menten analysis. Put shortly: as §2

Substrate in data set [14]: O=[N+]([O-])c1ccc(Cl)c([N+](=O)[O-])c1
The data set can be described thus: Substrate activity at N-terminal His6 tagged human GSTK1-1 expressed in Escherichia coli BL21(DE3) assessed as Km at pH 8 at 30 degreeC by Michaelis-Menten analysis. Put shortly:
as §2

Substrate in data set [15]: O=[N+]([O-])c1cc([N+](=O)[O-])c(NCCCC[P+](c2ccccc2)(c2ccccc2)c2ccccc2)cc1Cl
The data set can be described thus: (§6) Substrate activity at N-terminal His6 tagged human GSTK1-1 expressed in Escherichia coli BL21(DE3) assessed as Kcat/Km at pH 8 at 30 degreeC by Michaelis-Menten analysis. Put shortly:
as §2

Substrate in data set [16]: O=[N+]([O-])c1ccc(Cl)c([N+](=O)[O-])c1
The description is as §6. Put shortly:
as §2

Substrate in data set [17]: COC(=O)c1cc([N+](=O)O)ccc1Cl
The data set can be described thus: Substrate activity at N-terminal His6 tagged human GSTK1-1 expressed in Escherichia coli BL21(DE3) assessed as catalytic constant at pH 8 at 30 degreeC by Lineweaver-Burk plot analysis. Put shortly:
as §4

Substrate in data set [18]: COC(=O)c1cc([N+](=O)O)ccc1Cl
Put plainly: (§7) Substrate activity at N-terminal His6 tagged human GSTK1-1 expressed in Escherichia coli BL21(DE3) assessed as Kcat/Km at pH 8 at 30 degreeC by Lineweaver-Burk plot analysis. The method in brief: as §4

Substrate in data set [19]: COC(=O)c1ccc(Cl)c([N+](=O)[O-])c1
The data set is described as §7. The method in brief:
as §4

Substrate in data set [20]: O=[N+]([O-])c1ccc(Cl)c([N+](=O)[O-])c1
Put plainly: Substrate activity at N-terminal His6 tagged human GSTA1-1 expressed in Escherichia coli BL21(DE3) assessed as catalytic constant at pH 6.5 at 30 degreeC by Michaelis-Menten analysis. Put shortly: as §1

Substrate in data set [21]: O=[N+]([O-])c1ccc(Cl)c([N+](=O)[O-])c1
The data set can be described thus: Substrate activity at N-terminal His6 tagged human GSTA1-1 expressed in Escherichia coli BL21(DE3) assessed as Km at pH 6.5 at 30 degreeC by Michaelis-Menten analysis. Put shortly: as §1

Substrate in data set [22]: O=[N+]([O-])c1ccc(Cl)c([N+](=O)[O-])c1
The data set can be described thus: Substrate activity at N-terminal His6 tagged human GSTA1-1 expressed in Escherichia coli BL21(DE3) assessed as Kcat/Km at pH 6.5 at 30 degreeC by Michaelis-Menten analysis. The method in brief: as §1

Substrate in data set [23]: O=[N+]([O-])c1ccc(Cl)c([N+](=O)[O-])c1
The data set can be described thus: Substrate activity at N-terminal His6 tagged human GSTA1-1 expressed in Escherichia coli BL21(DE3) assessed as catalytic constant at pH 8 at 30 degreeC by Michaelis-Menten analysis. The method in brief:
as §2

Substrate in data set [24]: O=[N+]([O-])c1ccc(Cl)c([N+](=O)[O-])c1
Put plainly: Substrate activity at N-terminal His6 tagged human GSTA1-1 expressed in Escherichia coli BL21(DE3) assessed as Km at pH 8 at 30 degreeC by Michaelis-Menten analysis. Put shortly: as §2

Substrate in data set [25]: O=[N+]([O-])c1cc([N+](=O)[O-])c(NCCCC[P+](c2ccccc2)(c2ccccc2)c2ccccc2)cc1Cl
The data set can be described thus: (§8) Substrate activity at N-terminal His6 tagged human GSTA1-1 expressed in Escherichia coli BL21(DE3) assessed as Kcat/Km at pH 8 at 30 degreeC by Michaelis-Menten analysis. The method in brief: as §2

Substrate in data set [26]: O=[N+]([O-])c1ccc(Cl)c([N+](=O)[O-])c1
The data set is described as §8. The method in brief:
as §2

Substrate in data set [27]: O=C(NCCCCC[P+](c1ccccc1)(c1ccccc1)c1ccccc1)c1cc([N+](=O)O)ccc1Cl
Put plainly: Substrate activity at N-terminal His6 tagged human GSTA1-1 expressed in Escherichia coli BL21(DE3) assessed as catalytic constant at pH 8 at 30 degreeC by Lineweaver-Burk plot analysis. Put shortly:
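Assayed in 0.1 M HEPES-HCl pH 8 at 30°C. GSH fixed at 10 mM and chloronitrobenzene substrate varied 0.0625–2 mM. Initial rate of GS-conjugate formation read by UV absorbance at a substrate-specific wavelength. Background chemical rate (triplicate) subtracted. Triplicate rates, kcat from best-line fit of double-reciprocal plot.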

Substrate in data set [28]: COC(=O)c1cc([N+](=O)O)ccc1Cl
The data set can be described thus: (§9) Substrate activity at N-terminal His6 tagged human GSTA1-1 expressed in Escherichia coli BL21(DE3) assessed as Kcat/Km at pH 8 at 30 degreeC by Lineweaver-Burk plot analysis. The method in brief:
as §4

Substrate in data set [29]: COC(=O)c1ccc(Cl)c([N+](=O)[O-])c1
Described as §9. The method in brief: as §4

Substrate in data set [30]: O=C(NCCCCC[P+](c1ccccc1)(c1ccccc1)c1ccccc1)c1cc([N+](=O)O)ccc1Cl
The data set is described as §9. The method in brief:
as §4

Substrate in data set [31]: O=C(NCCCCC[P+](c1ccccc1)(c1ccccc1)c1ccccc1)c1ccc(Cl)c([N+](=O)[O-])c1
Described as §9. Put shortly: as §4

As for `O=[N+]([O-])c1ccc(Cl)c([N+](=O)[O-])c1` [DINITROCHLOROBENZENE], in data set [1], the K is listed as 5.05 10^-5/mM/s.
The same measure, in the same setting: the value for `O=[N+]([O-])c1cc([N+](=O)[O-])c(NCCCC[P+](c2ccccc2)(c2ccccc2)c2ccccc2)cc1Cl` was 1.5 10^-5/mM/s.
Still for that read-out and setting: under `COC(=O)c1ccc(Cl)c([N+](=O)[O-])c1` stands 2.92 10^-6/mM/s.

B1: Glutathione S-transferase A4 (Homo sapiens), O15217 (protein)
chain: MAARPKLHYPNGRGRMESVRWVLAAAGVEFDEEFLETKEQLYKLQDGNHLLFQQVPMVEIDGMKLVQTRSILHYIADKHNLFGKNLKERTLIDMYVEGTLDLLELLIMHPFLKPDDQQKEVVNMAQKAIIRYFPVFEKILRGHGQSFLVGNQLSLADVILLQTILALEEKIPNILSAFPFLQEYTVKLSNIPTIKRFLEPGSKKKPPPDEIYVRTVYNIFRP
In the case of B1, the values for the catalytic constant (kcat) in [2], in data set [5] and in data set [9] were 14.9 s⁻¹, 4.94 s⁻¹ and 5.61 10^-2/s, respectively. The Km (commonly the concentration of substrate that gives half-maximal velocity) in data set [3] came to 5200 µM; in [6] it was 253 µM. Moreover, the kcat/Km (in general, the second-order rate constant that governs catalysis at low substrate concentration) in data set [4] is 2930 M⁻¹ s⁻¹; in data set [7], 32200 M⁻¹ s⁻¹; in [8], 19500 M⁻¹ s⁻¹; in data set [10], 5.91 10^-2/mM/s; in data set [11], 146 M⁻¹ s⁻¹; in data set [12] it was 2570 M⁻¹ s⁻¹.

B2: Glutathione S-transferase kappa 1 (Homo sapiens), Q9Y2Q3 (protein)
chain: MGPLPRTVELFYDVLSPYSWLGFEILCRYQNIWNINLQLRPSLITGIMKDSGNKPPGLLPRKGLYMANDLKLLRHHLQIPIHFPKDFLSVMLEKGSLSAMRFLTAVNLEHPEMLEKASRELWMRVWSRNEDITEPQSILAAAEKAGMSAEQAQGLLEKIATPKVKNQLKETTEAACRYGAFGLPITVAHVDGQTHMLFGSDRMELLAHLLGEKWMGPIPPAVNARL
Take B2: the figures for the turnover number (kcat) in [13] and in data set [17] were 14.6 s⁻¹ and 9.45 10^-2/s, respectively. In addition, in data set [14], the Km came to 1900 µM. Also, the kcat/Km in data set [15] is 287 M⁻¹ s⁻¹; in [16], 7670 M⁻¹ s⁻¹; in data set [18], 6.13 10^-2/mM/s; in [19], 351 M⁻¹ s⁻¹.

B3: Glutathione S-transferase A1 (Homo sapiens), P08263 (protein)
chain: MAEKPKLHYFNARGRMESTRWLLAAAGVEFEEKFIKSAEDLDKLRNDGYLMFQQVPMVEIDGMKLVQTRAILNYIASKYNLYGKDIKERALIDMYIEGIADLGEMILLLPVCPPEEKDAKLALIKEKIKNRYFPAFEKVLKSHGQDYLVGNKLSRADIHLVELLYYVEELDSSLISSFPLLKALKTRISNLPTVKKFLQPGSPRKPPMDEKSLEEARKIFRF
For B3, the turnover number (kcat) (usually the number of substrate molecules converted per active site and unit of time at saturation) in [20] is 35.4 s⁻¹; in [23], 45.3 s⁻¹; in data set [27], 4.67 10^-2/s. The values for the Km in [21] and in data set [24] were 492 µM and 128 µM, respectively. Besides, the kcat/Km in data set [22] is 71900 M⁻¹ s⁻¹; in [25], 101000 M⁻¹ s⁻¹; in data set [26] it was 353000 M⁻¹ s⁻¹; in [28], 1380 M⁻¹ s⁻¹; in data set [29] it was 4320 M⁻¹ s⁻¹; in data set [30] it was 6.49 10^-2/mM/s. The kcat/Km in data set [31] was 21600 M⁻¹ s⁻¹.
